Assay: Inhibition of Escherichia coli O18:K1 C7 hldE-K expressed in Escherichia coli BL21 using beta-heptose 7-phosphate as substrate incubated for 30 mins prior to substrate addition measured after 30 mins by luminescence assay
Method in brief: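 E. coli HldE (His-tagged, IPTG-induced, Ni-NTA-purified), 3 nM, preincubated 30 min at room temperature with inhibitor in Hepes pH 7.5, MnCl₂, KCl, 0.012% Triton-X100, DTT, MBP. Reaction with 0.2 μM heptose 7-phosphate and 0.2 μM ATP, 30 min at room temperature. Remaining ATP read by luciferase/luciferin luminescence; 6−10 concentrations fitted to a Langmuir model for IC50.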

| Compound | IC50 [µM] |
| --- | --- |
| COc1ccc2sc(CNc3nncc(-c4c(C)cc(Br)cc4C)n3)nc2c1 | 1.2 |
| COc1cccc(OC)c1-c1cnnc(N(C)Cc2nc(C)c(C)s2)n1 | 5 |
| COc1cccc(OC)c1-c1cnnc(N2CCCCC2c2nc3ccccc3s2)n1 (stereo not given) | > 300 |
| NCCOc1ccc2sc(CNc3nncc(-c4c(Cl)cccc4Cl)n3)nc2c1 | 0.185 |
| COc1ccc2sc(CNc3nncc(-c4c(C)cc(C#N)cc4C)n3)nc2c1 | 1.4 |
| COc1ccc2sc(CNc3nncc(C(C)C)n3)nc2c1 | > 300 |
| COc1cccc(OC)c1-c1cnnc(NCc2nc3c(s2)CCCC3)n1 | 1.9 |
| COc1cccc(OC)c1-c1cnnc(N(CC(=O)O)Cc2nc3ccccc3s2)n1 | 2 |
| COC(=O)c1ccc2nc(CNc3nncc(-c4c(OC)cccc4OC)n3)sc2c1 | 89 |
| COc1cccc(OC)c1-c1cnnc(NCc2nc(C)c(C)s2)n1 | 6 |
| COc1ccc2sc(CNc3nncc(C(C)(C)O)n3)nc2c1 | > 300 |
| COc1ccc2sc(CNc3nncc(-c4c(C)cc(-c5ccc(OC)nc5)cc4C)n3)nc2c1 | 0.89 |
| COc1cccc(OC)c1-c1cnnc(NCc2nc3cc(OCC(=O)O)ccc3s2)n1 | 0.25 |
| COc1cccc(OC)c1-c1cnnc(NCc2ccccn2)n1 | > 300 |
| COc1cccc(OC)c1-c1cnnc(NCc2nc(C)c(CCO)s2)n1 | > 300 |
| COc1cccc(OC)c1-c1cnnc(NCc2cc3ccccc3s2)n1 | > 300 |
| COc1cccc(OC)c1-c1cnnc(NCc2nc3ccccc3[nH]2)n1 | > 300 |
| COc1cccc(OC)c1-c1cnnc(NCc2nc3ccc(NC(C)=O)cc3s2)n1 | 49 |
| COc1ccc2sc(CNc3nncc(-c4cc(-c5cccnc5)ccc4Cl)n3)nc2c1 | 0.15 |
| COc1cccc(OC)c1-c1cnnc(NCc2nc3ccccc3o2)n1 | 34 |
| COc1ccc2sc(CNc3nncc(-c4c(F)cccc4F)n3)nc2c1 | 2.4 |
| COc1ccc2sc(CNc3nncc(-c4c(OC)cccc4OC)n3)nc2c1 | 0.67 |
| COc1ccc2sc(CNc3nncc(-c4ccccc4Cl)n3)nc2c1 | 1.4 |
| COc1ccc2sc(CNc3nncc(-c4cc(NC(C)=O)ccc4Cl)n3)nc2c1 | 1.4 |
| CCOC(=O)c1sc(CNc2nncc(-c3c(OC)cccc3OC)n2)nc1C | > 300 |
| COc1cccc(OC)c1-c1cnnc(NCc2nc3ccc(CO)cc3s2)n1 | 15 |
| COc1ccc2sc(CNc3nncc(-c4cc(Br)ccc4Cl)n3)nc2c1 | 0.76 |

Now from value to compound:

| IC50 [µM] | Compound |
| --- | --- |
| > 300 | COc1cccc(OC)c1-c1cnnc(N(CCCO)Cc2nc3ccccc3s2)n1 |
| 1.6 | COc1cccc(OC)c1-c1cnnc(NCc2nc3cc(Cl)ccc3s2)n1 |
| 25 | COc1cccc(OC)c1-c1cnnc(NCc2cc(C)n(C)n2)n1 |
| 40 | COc1cccc(OC)c1-c1cnnc(OCc2nc(C)c(C)s2)n1 |
| > 300 | COc1ccc2sc(CNc3nncc(N4CCCCC4CO)n3)nc2c1 (stereo not given) |
| > 300 | COc1cccc(OC)c1-c1cnnc(NCc2cc(C)c(C)o2)n1 |
| 51 | Cc1oc(-c2ccccc2)nc1C(=O)N(CC(=O)O)Cc1ccccn1 |
| > 300 | COc1ccc2sc(CNc3nncc(N4[C@H](C)CCC[C@@H]4C)n3)nc2c1 |
| > 300 | COc1cccc(OC)c1-c1cnnc(NCc2ccc3ccccc3n2)n1 |
| > 300 | COc1cccc(OC)c1-c1cnnc(NCc2nc3ccccc3n2C)n1 |
| 3.4 | COc1cccc(OC)c1-c1cnnc(NCc2nc3ccc(O)cc3s2)n1 |
| 7.6 | COc1cccc(OC)c1-c1cnnc(NCc2nc3cc(NC(C)=O)ccc3s2)n1 |
| 54 | COc1cccc(OC)c1-c1cnnc(NC(C)c2nc(C)c(C)s2)n1 (stereo not given) |
| 0.39 | COc1cccc(OC)c1-c1cnnc(NCc2nc3cc(O)ccc3s2)n1 |
| 0.32 | COc1ccc2sc(CNc3nncc(-c4c(C)cc(N)cc4C)n3)nc2c1 |
| 46 | COc1cccc(OC)c1-c1cnnc(N(CCC(=O)O)Cc2nc3ccccc3s2)n1 |
| 1.4 | COc1cccc(OC)c1-c1cnnc(NCc2nc3cc(N)ccc3s2)n1 |
| 1.5 | COc1cccc(OC)c1-c1cnnc(NCc2nc3cc(C)ccc3s2)n1 |

Reference: ChEMBL document CHEMBL2321650, “Novel HldE-K inhibitors leading to attenuated Gram negative bacterial virulence” (J Med Chem, 2013)
